Measured values from different studies.
Cell line: HeLa
Read-out: cell growth or viability

| Structure (SMILES) | method | time | IC50 |
| --- | --- | --- | --- |
| N#Cc1ccc(NC(=S)NN=Cc2ccc(O)cc2)cc1 |  | 72 h | 91 µg/mL |
| O=C(Cc1ccc2ccccc2c1)N[C@H](Cc1ccccc1)C(=O)N[C@@H](Cc1ccccc1)C(=O)N[C@@H](Cc1ccc(OP(=O)(O)O)cc1)C(=O)O | MTT | 48 h | > 500000 nM |
| CC[C@@]1(O)C(=O)OCc2c1cc1n(c2=O)Cc2cc3cc4c(cc3nc2-1)OCO4 | MTT | 72 h | 26 nM |
| C[C@]12CCC(=O)C[C@@H]1CC[C@@H]1[C@@H]2CC[C@@]2(C)[C@H]1CC[C@]2(C)O | MTT | 24 h | 27600 nM |
| N.N.[Cl][Pt][Cl] | MTT | 48 h | 17000 nM |
| CC[C@H](C)[C@@H]([C@@H](CC(=O)N1CCC[C@H]1[C@H](OC)[C@@H](C)C(=O)N[C@H](C)[C@@H](O)c1ccccc1)OC)N(C)C(=O)[C@@H](NC(=O)[C@H](C(C)C)N(C)C(=O)OCc1ccc(NC(=O)[C@H](CCCNC(N)=O)NC(=O)[C@@H](NC(=O)CCCCCN2C(=O)CC(SCCC(=O)N[C@@H](Cc3cn(CCOCCNCCCCCCOc4cc(OCCCc5c(C)n[nH]c5C)cc(C(=O)O)c4)nn3)C(=O)NCCCCCC(=O)NCCCC[C@H](NC(=O)N[C@@H](CCC(=O)O)C(=O)O)C(=O)O)C2=O)C(C)C)cc1)C(C)C (stereo partly shown) | MTT |  | 372 nM |
| COc1cc(C(=O)c2cc3c(-c4ccccc4)c(OC)ccc3o2)cc(OC)c1OC |  |  | 25000 nM |
| CC[C@@]1(OC(=O)[C@@H](N)CCSC)C(=O)OCc2c1cc1n(c2=O)Cc2cc3cc4c(cc3nc2-1)OCO4 | MTT |  | 95 nM |
| COc1c2c(cc3c1OCO3)[C@]13C=C[C@H](OC)C[C@@H]1[N@](C2)C[C@H]3OC(=O)c1ccoc1 | WST-1 | 48 h | > 10000 nM |
| Nc1cc(I)c(I)cc1N |  | 72 h | 15000 nM |
| CC[C@@]1(OC(=O)[C@@H]2CCCN2)C(=O)OCc2c1cc1n(c2=O)Cc2cc3cc4c(cc3nc2-1)OCO4 | MTT |  | 200 nM |
| COc1ccc(C=NNC(=S)Nc2ccc(C#N)cc2)cc1 |  | 72 h | 31 µg/mL |
| CC[C@@]1(OC(=O)[C@H](C)N)C(=O)OCc2c1cc1n(c2=O)Cc2cc3cc4c(cc3nc2-1)OCO4 | MTT |  | 103 nM |
| CC(C)[C@]12O[C@H]1[C@@H]1O[C@]13[C@]1(O[C@H]1C[C@H]1C4=C(CC[C@@]13C)C(=O)OC4)[C@@H]2O | thymidine uptake | 24 h | 12 nM |
| CC[C@@]1(OC(=O)C(C)c2ccc(CC(C)C)cc2)C(=O)OCc2c1cc1n(c2=O)Cc2cc3cc4c(cc3nc2-1)OCO4 (stereo partly shown) | MTT |  | > 5000 nM |
| N#Cc1ccc(NC(=S)NN)cc1 |  | 72 h | 11 µg/mL |
| COc1c2c(cc3c1OCO3)[C@]13C=C[C@H](OC)C[C@@H]1[N@](C2)C[C@H]3OC(=O)c1ccc2ccccc2c1 | WST-1 | 48 h | > 10000 nM |
| N.N.[Cl][Pt][Cl] |  | 72 h | 0.22 µg/mL |
| CC[C@@]1(OC(=O)CN)C(=O)OCc2c1cc1n(c2=O)Cc2cc3cc4c(cc3nc2-1)OCO4 | MTT |  | 42 nM |
